What was measured:
[1] = test system: Mycobacterium tuberculosis; assay: Antitubercular activity against Mycobacterium tuberculosis H37Rv ATCC 25618 assessed as reduction in bacterial growth incubated for 14 days in presence of 1/2 x MIC ethambutol by MABA method; assay type: functional; settings: H37Rv ATCC 25618, 336 h, time 14 day
Outline: (§1)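 Checkerboard-type combination in Middlebrook 7H9 with 10% OADC. The test derivative at 1 to 1/32 of its MIC alone was mixed with the reference drug fixed at 1/2 its MIC. 4 ml samples were inoculated with McFarland 1 suspension and incubated 14 days at 37 °C. MIC is the lowest derivative concentration in combination that inhibited growth in liquid medium.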

[2] = test system: Mycobacterium tuberculosis; assay: Antitubercular activity against Mycobacterium tuberculosis Spec.192 assessed as reduction in bacterial growth incubated for 14 days in presence of 1/2 x MIC rifampicin by MABA method; assay type: functional; settings: Mycobacterium tuberculosis, 192, 336 h; time 14 day; outline: as §1
[3] = test system: Mycobacterium tuberculosis; assay: Antitubercular activity against Mycobacterium tuberculosis H37Rv ATCC 25618 assessed as reduction in bacterial growth incubated for 14 days in presence of 1/2 x MIC streptomycin by MABA method; assay type: functional; settings: H37Rv ATCC 25618, 336 h, time 14 day; outline: as §1
[4] = test system: Mycobacterium tuberculosis; assay: Potentiation of streptomycin-induced antimycobacterial activity against Mycobacterium tuberculosis H37Rv ATCC 25618 assessed as fold decrease in streptomycin MIC at 1/2X MIC incubated for 14 days in presence of streptomycin by MABA method; assay type: functional; settings: time 14 day
Outline: (§2)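 Combination assay in Middlebrook 7H9 broth with 10% OADC. The reference drug (INH, RMP, SM or EMB) was varied from 1 to 1/32 of its MIC, and the test derivative was fixed at 1/2 its own MIC. Single-agent MICs were determined first by MABA. Inoculum was 1 McFarland, with 14 days of incubation at 37 °C. The endpoint was the lowest reference-drug concentration that inhibited growth.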

[5] = test system: Mycobacterium scrofulaceum; assay: Antibacterial activity against Mycobacterium scrofulaceum assessed as inhibition of microbial growth incubated for 1 week by MABA method; assay type: functional; settings: 168 h, time 1 weeks
Outline: (§3)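 Microplate Alamar Blue assay using two-fold serial microdilution in Middlebrook 7H9 broth with 10% OADC, compounds 0.125–512 µg/ml from DMSO stocks. Inoculum came from fresh LJ culture, was adjusted to McFarland 1 and diluted 1:20. Plates were incubated 1 week at 37 °C, Alamar blue was added and plates were re-incubated 24 h. MIC was the lowest concentration preventing the blue-to-pink change. Each plate carried growth and sterile controls.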

Mycobacterium xenopi = assay: Antibacterial activity against Mycobacterium xenopi assessed as inhibition of microbial growth incubated for 1 week by MABA method; assay type: functional; settings: 168 h, time 1 weeks; outline: as §3
[6] = test system: Mycobacterium tuberculosis; assay: Potentiation of streptomycin-induced antimycobacterial activity against Mycobacterium tuberculosis Spec.192 assessed as fold decrease in streptomycin MIC at 1/2X MIC incubated for 14 days in presence of streptomycin by MABA method; assay type: functional; settings: time 14 day; outline: as §2
[7] = test system: Mycobacterium tuberculosis; assay: Antitubercular activity against Mycobacterium tuberculosis H37Rv ATCC 25618 assessed as reduction in bacterial growth incubated for 14 days in presence of 1/2 x MIC rifampicin by MABA method; assay type: functional; settings: H37Rv ATCC 25618, 336 h, time 14 day; outline: as §1
Staphylococcus aureus = assay: Antibacterial activity against Staphylococcus aureus ATCC 6538 assessed as bacterial growth inhibition measured after 18 hrs by two-fold serial microdilution method; assay type: functional
Outline: (§4)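 Two-fold serial broth microdilution in MH II medium following modified CLSI procedures. Compounds were dissolved in DMSO and diluted in medium to at most 1% solvent, tested from 0.03125 to 512 μg/ml. Final inoculum 10^6 CFU/ml. MIC was taken as the lowest concentration with no visible growth after 18 h at 35 °C.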

HaCaT [8] = assay: Cytotoxicity against human HaCaT cells assessed as LDH release at 100 uM incubated for 72 hrs by LDH assay; assay type: cell-based
Outline: (§5)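 LDH release measured with a kit after 72 h exposure to 100 μM compound. Cells were seeded at 1×10^4 per well in DMEM or EMEM with 2% FBS. Absorbance was read at 490 nm. Release (%) = (A sample − A low control)/(A high control − A low control) × 100, with the Triton X-100 (1%) control taken as 100% release. Values are mean ± SD of three independent experiments run in triplicate.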

[9] = test system: Mycobacterium tuberculosis; assay: Antitubercular activity against Mycobacterium tuberculosis Spec.192 assessed as fractional inhibitory concentration index in presence of 1/2 x MIC ethambutol incubated for 14 days by MABA method; assay type: functional; settings: time 14 day
Outline: (§6)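 Interaction analysis in Middlebrook 7H9 with 10% OADC. Combination MICs came from mixing the derivative (1 to 1/32 MIC) with the reference drug at 1/2 MIC, and the reverse, after 14 days at 37 °C with McFarland 1 inoculum. FICI was calculated from the combination MIC values and the MICs alone.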

A549 = assay: Cytotoxicity against human A549 cells assessed as LDH release at 100 uM incubated for 72 hrs by LDH assay; assay type: cell-based; settings: a549, 72 h; outline: as §5
[10] = test system: Mycobacterium tuberculosis; assay: Antitubercular activity against Mycobacterium tuberculosis Spec.192 assessed as fractional inhibitory concentration index in presence of 1/2 x MIC rifampicin incubated for 14 days by MABA method; assay type: functional; settings: time 14 day; outline: as §6
HaCaT [11] = assay: Cytotoxicity against human HaCaT cells assessed as reduction in cell viability measured after 72 hrs by MTT assay; assay type: cell-based
Outline: (§7)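 MTT viability assay on cells grown in DMEM with 10% heat-inactivated FBS, penicillin/streptomycin and 20 mM HEPES at 37 °C/5% CO2. Cells were seeded at 1×10^4 per well and allowed to adhere for 24 h, then the medium was refreshed. Compounds were added at 20–140 μM for 72 h at 37 °C, followed by MTT (0.5 mg/mL in serum-free medium) for 4 h. Untreated cells served as control. IC50 is the concentration giving 50% growth inhibition versus control.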

Proteus vulgaris = assay: Antibacterial activity against Proteus vulgaris NCTC 4635 assessed as bacterial growth inhibition measured after 18 hrs by two-fold serial microdilution method; assay type: functional; outline: as §4
[12] = test system: Mycobacterium tuberculosis; assay: Antitubercular activity against Mycobacterium tuberculosis Spec.192 assessed as isoniazid MIC incubated for 14 days in presence of isoniazid by MABA method; assay type: functional; settings: Mycobacterium tuberculosis, 192, 336 h; time 14 day
Outline: (§8)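 In Middlebrook 7H9 with 10% OADC, the reference drug (INH, RMP, SM or EMB) at 1 to 1/32 of its MIC alone was mixed with the test derivative fixed at 1/2 its MIC. 4 ml samples were inoculated with McFarland 1 suspension and incubated 14 days at 37 °C. MIC is the lowest drug concentration in combination that inhibited growth.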

[13] = test system: Mycobacterium tuberculosis; assay: Antitubercular activity against Mycobacterium tuberculosis H37Rv ATCC 25618 assessed as fractional inhibitory concentration index incubated for 14 days in presence of 1/2 x MIC streptomycin by MABA method; assay type: functional; settings: time 14 day; outline: as §6
HaCaT [14] = assay: Cytotoxicity against human HaCaT cells assessed as reduction in cell viability at 100 uM measured after 72 hrs by MTT assay; assay type: cell-based; outline: as §7
[15] = test system: Mycobacterium tuberculosis; assay: Antitubercular activity against Mycobacterium tuberculosis Spec.192 assessed as reduction in bacterial growth incubated for 14 days in presence of 1/2 x MIC ethambutol by MABA method; assay type: functional; settings: Mycobacterium tuberculosis, 192, 336 h; time 14 day; outline: as §1
[16] = test system: Mycobacterium tuberculosis; assay: Antitubercular activity against Mycobacterium tuberculosis H37Rv ATCC 25618 assessed as fractional inhibitory concentration index incubated for 14 days in presence of 1/2 x MIC ethambutol by MABA method; assay type: functional; settings: time 14 day; outline: as §6
[17] = test system: Mycobacterium tuberculosis; assay: Antitubercular activity against Mycobacterium tuberculosis H37Rv ATCC 25618 assessed as streptomycin MIC incubated for 14 days in presence of streptomycin by MABA method; assay type: functional; settings: H37Rv ATCC 25618, 336 h, time 14 day; outline: as §8

SMILES | MIC [1] [mg/L] | MIC [2] [mg/L] | MIC [3] [mg/L] | fold change (FC) [4] | MIC [5] [mg/L] | MIC (Mycobacterium xenopi) [mg/L] | fold change (FC) [6] | MIC [7] [mg/L] | MIC (Staphylococcus aureus) [mg/L] | Activity (HaCaT [8]) [%] | fractional inhibitory concentration index (FICI) [9] | Activity (A549) | fractional inhibitory concentration index (FICI) [10] | IC50 (HaCaT [11]) [µM] | MIC (Proteus vulgaris) [mg/L] | MIC [12] [mg/L] | fractional inhibitory concentration index (FICI) [13] | Activity (HaCaT [14]) | MIC [15] [mg/L] | fractional inhibitory concentration index (FICI) [16] | further results
COc1ccc(-n2nnnc2Nc2cccc(Br)c2)cc1 | 0.5 | 0.5 | 0.5 | 2 | 512 | > 512 | 2 | 0.5 | > 256 | 4.88 | 0.75 | Non-Toxic | 0.5 | 138 | > 256 | 0.5 | 0.5 | Non-Toxic | 0.5 | 0.75 | MIC [17]: 0.25 mg/L
COc1ccc(-n2nnnc2Nc2ccc(Br)cc2)cc1 | 0.25 | 0.5 | 0.25 | 4 | 512 | 256 | 4 | 0.5 | > 256 | 7.25 | 0.625 | Non-Toxic | 0.5 | 131 | > 256 | 0.5 | 0.375 | Non-Toxic | 0.25 | 0.625 | MIC [17]: 0.25 mg/L

Reference: ChEMBL document CHEMBL4680121, “Development of (4-methoxyphenyl)-1H-tetrazol-5-amine regioisomers as a new class of selective antitubercular agents” (Eur J Med Chem, 2020)
